Assay results from ChEMBL document CHEMBL3244241, “Synthesis of cephalotaxine esters and correlation of their structures with antitumor activity” (J Med Chem, 1977).

How the values were obtained:
Mus musculus [1] = assay: Toxicity in DBA/2 mouse allografted with mouse P388 cells assessed as change in body weight at 320 mg/kg/day, ip for 9 days compound administered through saline vehicle; assay type: organism-based; set-up: route intraperitoneal; settings: in vivo, 216 h
In short: (§1)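 DBA/2 mice bearing P388 lymphocytic leukemia received one intraperitoneal injection per day for 9 days, given in the vehicle named for each test (water/alcohol-based, saline or saline + Tween 80). Toxicity was noted during dosing alongside survival scoring (T/C, treated versus control mean survival time).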

Mus musculus [2] = assay: Toxicity in DBA/2 mouse allografted with mouse P388 cells assessed as change in body weight at 160 mg/kg/day, ip for 9 days compound administered through saline vehicle; assay type: organism-based; set-up: route intraperitoneal; settings: in vivo, 216 h; in short: as §1
Mus musculus [3] = assay: Toxicity in DBA/2 mouse allografted with mouse P388 cells assessed as change in body weight at 80 mg/kg/day, ip for 9 days compound administered through saline vehicle; assay type: organism-based; set-up: route intraperitoneal; settings: in vivo, 216 h; in short: as §1
Mus musculus [4] = assay: Toxicity in DBA/2 mouse allografted with mouse P388 cells up to 320 mg/kg/day, ip for 9 days; assay type: organism-based; set-up: route intraperitoneal; settings: in vivo, 216 h; in short: as §1
P388 [5] = assay: Antitumor activity against mouse P388 cells allografted in DBA/2 mouse assessed as host survival at 320 mg/kg/day, ip for 9 days compound administered through saline vehicle relative to control; assay type: functional; settings: route intraperitoneal
In short: (§2)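 P388 lymphocytic leukemia in DBA/2 mice. Dosing was one intraperitoneal injection per day for 9 days in the vehicle stated. […] Duplicate tests were run for some doses.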

P388 [6] = assay: Antitumor activity against mouse P388 cells allografted in DBA/2 mouse assessed as host survival at 160 mg/kg/day, ip for 9 days compound administered through saline vehicle relative to control; assay type: functional; settings: route intraperitoneal; in short: as §2
P388 [7] = assay: Antitumor activity against mouse P388 cells allografted in DBA/2 mouse assessed as host survival at 80 mg/kg/day, ip for 9 days compound administered through saline vehicle relative to control; assay type: functional; settings: route intraperitoneal; in short: as §2

SMILES: COC1=C[C@]23CCCN2CCc2cc4c(cc2[C@@H]3[C@@H]1OC(=O)[C@@H](OC(=O)OCC(Cl)(Cl)Cl)c1ccccc1)OCO4
- Activity (Mus musculus [1]): -2.3 g
- Activity (Mus musculus [2]): 1.2 g
- Activity (Mus musculus [3]): -1 g
- Activity (Mus musculus [4]): Toxic
- T/C (P388 [5]): 136%
- T/C (P388 [6]): 154%
- T/C (P388 [7]): 138%
